Measurements from ChEMBL document CHEMBL1143706, “Design, synthesis, and biological evaluation of novel bifunctional C-terminal-modified peptides for delta/mu opioid receptor agonists and neurokinin-1 receptor antagonists” (J Med Chem, 2007).
pEC50, pIC50, pKi: −log10 of the molar value. Square brackets hold non-standard residues; d marks the D form. Peptide text beside a SMILES is read from it. * marks the point of attachment. OBzl(3,5-(CF3)2) = FC(F)(F)c1cc(CO*)cc(C(F)(F)F)c1

What was measured:
[1] = biological target: T1, Delta-type opioid receptor (Homo sapiens, UniProt P41143); assay: Displacement of [3H]DPDPE from human delta opioid receptor expressed in HN9.10 cells; format: cell-based
T1 sequence (P41143 whole entry): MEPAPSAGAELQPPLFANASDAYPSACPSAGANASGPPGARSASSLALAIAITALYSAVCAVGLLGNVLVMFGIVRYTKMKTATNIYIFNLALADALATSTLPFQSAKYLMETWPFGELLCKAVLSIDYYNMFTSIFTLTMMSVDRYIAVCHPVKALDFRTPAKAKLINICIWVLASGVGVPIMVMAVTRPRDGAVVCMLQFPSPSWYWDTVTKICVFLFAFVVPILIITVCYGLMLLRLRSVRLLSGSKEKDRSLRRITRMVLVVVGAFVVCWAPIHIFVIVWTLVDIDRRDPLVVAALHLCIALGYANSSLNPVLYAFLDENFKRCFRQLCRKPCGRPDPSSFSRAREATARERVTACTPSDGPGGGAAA

[2] = biological target: T1, Delta-type opioid receptor; assay: Agonist activity at human delta opioid receptor expressed in HN9.10 cells assessed by [35S]GTP-gamma-S binding assay; format: functional, cell-based
Procedure, shortened: (§1)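 Membranes (10 μg) from transfected cells stably expressing hDOR or rMOR, in 1 mL of 50 mM HEPES pH 7.4 with 1 mM EDTA, 5 mM MgCl2, 30 μM GDP, 1 mM DTT, 100 mM NaCl, 0.1 mM PMSF, 0.1% BSA and 0.1 nM [35S]GTPγS. Peptide added at various concentrations in duplicate, 90 min at 30 °C, then filtration. Nonspecific binding defined with 10 μM GTPγS. Stimulation taken as % over basal; EC50 and Emax by nonlinear regression from two independent experiments.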

Mu-type opioid receptor [3] = biological target: T2, Mu-type opioid receptor (Rattus norvegicus, UniProt P33535); assay: Agonist activity at rat mu opioid receptor expressed in HN9.10 cells assessed by [35S]GTP-gamma-S binding assay; format: functional, cell-based; procedure, shortened: as §1
T2 sequence (P33535 whole entry): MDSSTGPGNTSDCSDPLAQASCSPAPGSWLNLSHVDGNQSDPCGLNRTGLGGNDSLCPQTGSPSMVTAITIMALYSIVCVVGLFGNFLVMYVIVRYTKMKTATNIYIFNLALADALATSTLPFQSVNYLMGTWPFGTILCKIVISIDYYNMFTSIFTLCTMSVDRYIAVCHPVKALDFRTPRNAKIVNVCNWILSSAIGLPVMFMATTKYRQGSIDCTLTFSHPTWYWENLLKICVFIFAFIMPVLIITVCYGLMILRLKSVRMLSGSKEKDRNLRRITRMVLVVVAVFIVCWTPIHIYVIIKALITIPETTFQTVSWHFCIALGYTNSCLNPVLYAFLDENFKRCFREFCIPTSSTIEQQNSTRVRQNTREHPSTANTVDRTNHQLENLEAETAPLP

[4] = Ratio of EC50 for rat mu opioid receptor to EC50 for human delta opioid receptor by [35S]GTPgammaS binding assay; format: functional; procedure, shortened: as §1
[5] = Ratio of Ki for rat mu opioid receptor to Ki for human delta opioid receptor
Procedure, shortened: (§2)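 Competition binding on crude membranes (50 μg) from cells stably expressing rMOR ([3H]DAMGO, 1.0 nM) or hDOR ([3H]DPDPE, 1.0 nM). Buffer was 50 mM Tris pH 7.4 with peptidase/protease inhibitors and 1 mg/mL BSA. Ten peptide concentrations were run in duplicate for 3 h at 25 °C, with 10 μM naloxone for nonspecific binding. Separation by filtration and scintillation counting; IC50 by nonlinear regression from two experiments; Ki by Cheng–Prusoff.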

[6] = Ratio of IC50 for mu opioid receptor in GPI assay to IC50 for delta opioid receptor in MVD assay; format: functional
Procedure, shortened: (§3)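 Isolated tissues, electrically stimulated at supramaximal voltage: guinea pig (male Hartley) ileum LMMP (1 g tension, Krebs, 0.1 Hz, 0.4 ms) and male ICR mouse vas deferens (0.5 g, Mg-free Krebs, 0.1 Hz, 2.0 ms), both at 37 °C.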

[7] = biological target: Substance-P receptor (Cavia porcellus) (UniProt P30547); assay: Agonist activity at NK1 receptor in Hartley guinea pig isolated ileum assessed as muscle contraction relative to KCl; format: functional, tissue-based; set-up: concentration or dose not given beside the values
Substance-P receptor (Cavia porcellus), sequence (P30547 whole entry): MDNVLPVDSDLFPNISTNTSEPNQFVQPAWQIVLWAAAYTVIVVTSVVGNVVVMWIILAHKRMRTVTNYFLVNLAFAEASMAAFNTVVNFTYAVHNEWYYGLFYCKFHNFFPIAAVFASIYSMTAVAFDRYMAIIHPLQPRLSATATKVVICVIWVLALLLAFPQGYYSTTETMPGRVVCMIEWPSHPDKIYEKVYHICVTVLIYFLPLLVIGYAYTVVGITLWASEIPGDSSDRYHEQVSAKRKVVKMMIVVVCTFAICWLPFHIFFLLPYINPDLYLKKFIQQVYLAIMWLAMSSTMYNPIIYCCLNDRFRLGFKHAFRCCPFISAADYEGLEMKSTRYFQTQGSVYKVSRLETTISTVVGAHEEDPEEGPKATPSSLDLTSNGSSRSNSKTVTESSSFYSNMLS
Procedure, shortened: (§4)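 Guinea pig ileum LMMP (male Hartley) in oxygenated Krebs at 37 °C, 1 g tension, exposed to peptide at the tested antagonist concentration. Any contraction was expressed relative to the initial KCl-induced contraction of the same tissue. Testing stopped at […].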

[8] = biological target: Substance-P receptor (Cavia porcellus) (UniProt P30547); assay: Antagonist activity at NK1 receptor in Hartley guinea pig isolated ileum assessed as inhibition of substance P-induced muscle contraction; format: functional, tissue-based
Procedure, shortened: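 Guinea pig ileum LMMP (male Hartley), 1 g tension, in oxygenated Krebs at 37 °C, with 1 μM naloxone present. Substance P dose–response curves were run with and without peptide. Responses were expressed as % of the maximal peak of the control substance P curve, and Ke was derived from these curves.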

[9] = biological target: Mu-type opioid receptor (Cavia porcellus) (UniProt P97266); assay: Agonist activity at mu opioid receptor in Hartley guinea pig isolated ileum assessed as muscle contraction at 1 uM relative to KCl; format: functional, tissue-based; procedure, shortened: as §4
Mu-type opioid receptor (Cavia porcellus), sequence (P97266 whole entry): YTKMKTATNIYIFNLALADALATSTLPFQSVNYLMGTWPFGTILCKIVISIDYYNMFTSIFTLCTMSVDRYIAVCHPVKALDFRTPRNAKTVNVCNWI

[10] = biological target: T1, Delta-type opioid receptor; assay: Agonist activity at human delta opioid receptor expressed in HN9.10 cells assessed by [35S]GTP-gamma-S binding assay relative to control; format: functional, cell-based; procedure, shortened: as §1
[11] = biological target: Mu-type opioid receptor (Rattus norvegicus) (UniProt P33535); assay: Agonist activity at rat mu opioid receptor expressed in HN9.10 cells assessed by [35S]GTP-gamma-S binding assay relative to control; format: functional, cell-based; procedure, shortened: as §1
Mu-type opioid receptor (Rattus norvegicus), sequence (P33535 whole entry): as the sequence (P33535 whole entry) above

Mu-type opioid receptor [12] = biological target: Mu-type opioid receptor (Cavia porcellus, UniProt P97266); assay: Agonist activity at mu opioid receptor in Hartley guinea pig ileum assessed as inhibition of electrically-stimulated muscle contraction; format: functional, tissue-based; procedure, shortened: as §3
Mu-type opioid receptor (Cavia porcellus, UniProt P97266), sequence (P97266 whole entry): as the sequence (P97266 whole entry) above

Mu-type opioid receptor [13] = biological target: T2, Mu-type opioid receptor; assay: Displacement of [3H]DAMGO from rat mu opioid receptor expressed in HN9.10 cells; format: cell-based; procedure, shortened: as §2

Row | SMILES | pKi [1] | pEC50 [2] | pEC50 (Mu-type opioid receptor [3]) | Ratio EC50 [4] | Ratio Ki [5] | Ratio IC50 [6] | Activity [7] | Ke [8] | Activity [9] | Emax [10] | Emax [11] | pIC50 (Mu-type opioid receptor [12]) | pKi (Mu-type opioid receptor [13])
1 | CC(C)C[C@H](NC(=O)[C@@H]1CCCN1C(=O)[C@H](Cc1ccccc1)NC(=O)[C@H](Cc1ccccc1)NC(=O)CNC(=O)[C@@H](C)NC(=O)[C@@H](N)Cc1ccc(O)cc1)C(=O)N[C@@H](Cc1c[nH]c2ccccc12)C(=O)OCc1cc(C(F)(F)F)cc(C(F)(F)F)c1 | 7.82 | 7.68 | 7.23 | 2.8 | 1.9 | > 1 | 0% | 14 nM | 7% | 39% | 36% |  | 
2 | CC(C)C[C@H](NC(=O)[C@@H]1CCCN1C(=O)[C@H](CC[S+](C)[O-])NC(=O)[C@H](Cc1ccccc1)NC(=O)CNC(=O)[C@@H](C)NC(=O)[C@@H](N)Cc1ccc(O)cc1)C(=O)N[C@@H](Cc1c[nH]c2ccccc12)C(=O)OCc1cc(C(F)(F)F)cc(C(F)(F)F)c1 (some centres undefined) |  |  |  |  |  |  |  | 7.8 nM |  | 52% |  | 6.82 | 
3 | CC(C)C[C@H](NC(=O)[C@@H]1CCCN1C(=O)[C@H](CC(C)C)NC(=O)[C@H](Cc1ccccc1)NC(=O)CNC(=O)[C@@H](C)NC(=O)[C@@H](N)Cc1ccc(O)cc1)C(=O)N[C@@H](Cc1c[nH]c2ccccc12)C(=O)OCc1cc(C(F)(F)F)cc(C(F)(F)F)c1 |  |  | 7.48 | 3.4 | 4.7 | 3.4 | 0% | 19 nM |  | 43% | 45% | 6.47 | 7.64
4 | CC(=O)N[C@@H](Cc1c[nH]c2ccccc12)C(=O)OCc1cc(C(F)(F)F)cc(C(F)(F)F)c1 |  |  |  |  |  |  |  | 250 nM |  |  |  |  | 
5 | CC(C)C[C@@H](NC(=O)[C@H](Cc1ccccc1)NC(=O)CNC(=O)[C@@H](C)NC(=O)[C@@H](N)Cc1ccc(O)cc1)C(=O)O [DADLE] |  |  |  |  |  |  |  |  |  |  |  | 7.62 | 
6 | CC(C)C[C@H](NC(=O)[C@@H]1CCCN1C(=O)[C@@H](Cc1ccccc1)NC(=O)[C@H](Cc1ccccc1)NC(=O)CNC(=O)[C@@H](C)NC(=O)[C@@H](N)Cc1ccc(O)cc1)C(=O)N[C@@H](Cc1c[nH]c2ccccc12)C(=O)OCc1cc(C(F)(F)F)cc(C(F)(F)F)c1 |  | 7.77 | 6.46 | 20 | 4.1 | > 2.4 | 0% | 70 nM | 9% | 23% | 24% |  | 
7 | CCCC[C@@H](C(=O)N1CCC[C@H]1C(=O)N[C@@H](CC(C)C)C(=O)N[C@@H](Cc1c[nH]c2ccccc12)C(=O)OCc1cc(C(F)(F)F)cc(C(F)(F)F)c1)N(C)C(=O)[C@H](Cc1ccccc1)NC(=O)CNC(=O)[C@@H](C)NC(=O)[C@@H](N)Cc1ccc(O)cc1 |  | 6.44 |  |  |  |  | 2% | 4.6 nM | 12% | 290% |  |  | 
8 | CSCC[C@H](NC(=O)[C@H](Cc1ccccc1)NC(=O)CNC(=O)[C@@H](C)NC(=O)[C@@H](N)Cc1ccc(O)cc1)C(=O)N1CCC[C@H]1C(=O)N[C@@H](CC(C)C)C(=O)N[C@@H](Cc1c[nH]c2ccccc12)C(=O)OCc1cc(C(F)(F)F)cc(C(F)(F)F)c1 |  | 8.54 |  |  |  |  | 0% | 25 nM |  | 45% | 42% | 6.44 | 
9 | CC(C)C[C@H](NC(=O)[C@@H]1CCCN1C(=O)CNC(=O)[C@H](Cc1ccccc1)NC(=O)CNC(=O)[C@@H](C)NC(=O)[C@@H](N)Cc1ccc(O)cc1)C(=O)N[C@@H](Cc1c[nH]c2ccccc12)C(=O)OCc1cc(C(F)(F)F)cc(C(F)(F)F)c1 (H-Y[dA]GFGPLW-{OBzl(3,5-(CF3)2)}) |  | 7.30 | 7.38 |  |  |  | 0% | 5.4 nM |  | 34% | 36% | 6.42 | 
10 | CCCC[C@H](NC(=O)[C@H](Cc1ccccc1)NC(=O)CNC(=O)[C@@H](C)NC(=O)[C@@H](N)Cc1ccc(O)cc1)C(=O)N1CCC[C@H]1C(=O)N[C@@H](CC(C)C)C(=O)N[C@@H](Cc1c[nH]c2ccccc12)C(=O)OCc1cc(C(F)(F)F)cc(C(F)(F)F)c1 |  | 8.40 |  |  |  |  | 0% | 7.9 nM |  | 130% |  | 6.43 | 
